Where “and” joins values, the source holds several entries; their conditions need not be identical. Equal values may be shown once. Read-outs that look alike come from different tables or passages of the source.
Key:
CRAB = test: Checkerboard microdilution assay, antibiotic with gold complexes; format: cell-based, Acinetobacter baumannii; conditions: for MIC: Acinetobacter baumannii; for MIC of antibiotic: antibiotic alone; for MIC of antibiotic / FIC index: CRAB
How it was run: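 Checkerboard in 96-well plates. Inoculum diluted per the CLSI broth microdilution method. Gold complex 0–20 μM crossed with antibiotic 0–240 μM. Growth inhibition read as OD600 on a plate reader.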

TrxR in CRAB = TrxR in CRAB (Acinetobacter baumannii, UniProt A0A0G4QN87); test: Cellular TrxR activity assay; format: cell-based; conditions: read-out: IC50 inhibition of TrxR activity in CRAB; 2 h treatment of bacteria
TrxR in CRAB, sequence (A0A0G4QN87 1-315): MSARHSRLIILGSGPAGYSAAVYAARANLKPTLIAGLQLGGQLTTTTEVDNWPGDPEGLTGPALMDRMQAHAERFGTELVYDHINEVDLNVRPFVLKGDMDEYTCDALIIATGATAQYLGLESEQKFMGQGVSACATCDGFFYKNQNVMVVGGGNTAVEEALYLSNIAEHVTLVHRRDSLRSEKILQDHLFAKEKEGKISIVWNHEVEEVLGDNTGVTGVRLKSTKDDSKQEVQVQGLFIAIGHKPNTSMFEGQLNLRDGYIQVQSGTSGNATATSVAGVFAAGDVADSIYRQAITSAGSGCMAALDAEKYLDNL
How it was run: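 Cultures at OD600 0.4–0.6 exposed to 0, 0.5, 1, 2, 5, 10, 20 μM for 2 h. Pellets washed three times in PBS and normalised to OD600 0.7 ± 0.02. TrxR assayed with a kit: NADPH-driven DTNB reduction, 2-vinylpyridine added to block GSH, activity from the rate of TNB increase at 412 nm on a plate reader.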

purified rat liver TrxR = biological target: T1, purified rat liver TrxR (Rattus norvegicus, UniProt O89049); conditions: read-out: IC50 purified TrxR activity; previous report ref 38; cited from earlier work
T1 sequence (O89049 1-499): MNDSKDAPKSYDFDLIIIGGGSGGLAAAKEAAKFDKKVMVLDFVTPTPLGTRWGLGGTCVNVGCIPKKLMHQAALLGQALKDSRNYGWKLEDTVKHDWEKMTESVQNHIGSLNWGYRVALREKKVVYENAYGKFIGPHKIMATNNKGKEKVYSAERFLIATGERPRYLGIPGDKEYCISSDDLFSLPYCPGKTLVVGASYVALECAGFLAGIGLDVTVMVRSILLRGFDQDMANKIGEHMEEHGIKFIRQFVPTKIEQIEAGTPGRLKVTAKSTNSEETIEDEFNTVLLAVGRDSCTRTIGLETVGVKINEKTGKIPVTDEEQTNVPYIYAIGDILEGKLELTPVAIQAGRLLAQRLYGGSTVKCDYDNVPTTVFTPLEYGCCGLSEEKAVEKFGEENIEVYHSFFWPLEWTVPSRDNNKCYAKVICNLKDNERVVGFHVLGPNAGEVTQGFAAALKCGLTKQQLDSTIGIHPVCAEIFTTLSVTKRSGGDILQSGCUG

[1] = test system: carbapenem-resistant Pseudomonas aeruginosa (BAA-2108); test: MIC by microbroth dilution against CRPA; format: cell-based; conditions: 24 h incubation
How it was run: (§1)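 Broth microdilution per CLSI guidelines in 96-well plates. Incubated 37 °C for 24 h, then read on a microplate reader.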

[2] = test system: carbapenem-resistant Klebsiella pneumonia (BAA-1705); test: MIC by microbroth dilution against CRKP; format: cell-based; conditions: 24 h incubation
How it was run: as §1

CRAB-induced peritonitis = test: Murine peritonitis infection model; format: in vivo, BALB/c mice
How it was run: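 Male (n = 8/group) and female (n = 12/group) BALB/c mice, 18–22 g, infected i.p. with 200 μL CRAB (1 × 10^9 cfu/mL). Single i.p. dose of 5 mg/kg given 1 h post-infection; PBS as control. Survival followed for 72 h. Experiment repeated three times.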

[3] = test system: carbapenem-resistant Acinetobacter baumannii (CRAB); test: MIC by microbroth dilution against CRAB; format: cell-based; conditions: 24 h incubation
How it was run: as §1

[4] = test system: vancomycin-intermediate Staphylococcus aureus (ATCC 700699); test: MIC by microbroth dilution against VISA; format: cell-based; conditions: 24 h incubation
How it was run: as §1

TrxB expression in CRAB = test: TrxB expression by qPCR; format: cell-based, Acinetobacter baumannii; conditions: 2 h
How it was run: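 Bacteria at initial OD600 0.4–0.5 exposed to compound and shaken 2 h at 37 °C. Total RNA extracted with a kit (lysis buffer, chloroform). TrxB mRNA measured by qPCR with 16S as internal control, 2^−ΔΔCt method, in triplicate.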

[5] = test system: carbapenem-resistant Escherichia coli (BAA-2140); test: MIC by microbroth dilution against CREco; format: cell-based; conditions: 24 h incubation
How it was run: as §1

Row | Structure (SMILES) | MIC (CRAB; read-out: MIC of cefotaxime in the presence of H7) [µM] | MIC (CRAB; read-out: MIC of cefotaxime in the presence of H8) [µM] | MIC of antibiotic (CRAB) [µM] | IC50 (TrxR in CRAB) [µM] | IC50 (purified rat liver TrxR) [µM] | FIC index (CRAB; gold complex in combination with cefotaxime) | FIC index (CRAB; gold complex in combination with imipenem) | MIC CRPA [1] | MIC CRKP [2] | mice surviving to 34 h (CRAB-induced peritonitis; female BALB/c, n = 12, i.p. 5 mg/kg 1 h after infection) | mice surviving to 24 h (CRAB-induced peritonitis; male BALB/c, n = 8, single i.p. 5 mg/kg 1 h after infection) | MIC CRAB [3] | MIC VISA [4] | expression of TrxB (mRNA) (TrxB expression in CRAB) | MIC CREco [5]
1 | CO/N=C(\C(=O)N[C@@H]1C(=O)N2C(C(=O)O)=C(COC(C)=O)CS[C@H]12)c1csc(N)n1 [Cefotaxime] | 30 | 30 | 240 | – | – | – | – | – | – | – | – | – | – | – | –
2 | C[C@@H](O)[C@H]1C(=O)N2C(C(=O)O)=C(SCCN=CN)C[C@H]12 [Imipenem] | – | – | 240 | – | – | – | – | – | – | – | – | – | – | – | –
3 | CC(=O)OC[C@H]1O[C@@H]([S-])[C@H](OC(C)=O)[C@@H](OC(C)=O)[C@@H]1OC(C)=O.CCP(CC)CC.[Au+] [Auranofin] | – | – | – | 6.31 | 0.0826 | 0.625 | 0.75 | 40 μM and 27.12 μg/mL | 40 μM and 27.12 μg/mL | seven of the twelve mice | four of the eight mice | 20 μM and 13.56 μg/mL | 0.34 μg/mL and 0.5 μM | no effect | 40 μM and 27.12 μg/mL
